Experimental data as given in article PMC9494814 (Cell, 2022).
Like-named read-outs stand apart in the source and are kept apart here.

Columns and labels:
[1] = target: T1, αIIbβ3 headpiece (Homo sapiens, UniProt P05106+P08514); conditions: for conformational state of headpiece molecules in the crystal lattice: state 1 closed, state 8 open
How it was run: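 Closed αIIbβ3 headpiece–10E5 Fab crystals stabilised in 15% PEG 8000, 0.2 M ammonium sulfate, 0.1 M Tris-HCl pH 8.9, with glycerol raised in 5% steps to 15%. Compound (0.1-1 mM) added in the final 20% glycerol cryo step, with 1 mM MgCl2/1 mM CaCl2 or 2 mM MnCl2/0.2 mM CaCl2. Soaked 4 h, plunge-frozen in liquid N2. Synchrotron diffraction data collected, then structure refinement.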

[2] = test system: αIIbβ3 on platelets; conditions: cited from earlier work; for LIBS epitopes on platelets in platelet-rich plasma: ref Baba et al., Murphy et al.
[3] = target: T1, αIIbβ3 headpiece; assay: Size-exclusion chromatography; format: biochemical; conditions: 10 μM drug; for effect on αIIbβ3 headpiece conformation in gel filtration: Mg2+ and Mn2+ buffers
How it was run: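 Superdex 200 column equilibrated with 10 µM test compound in HEPES-buffered saline containing either 1 mM Mg2+/1 mM Ca2+ or 2 mM Mn2+/0.2 mM Ca2+. αIIbβ3 headpiece (30 µg) pre-incubated 30 min at RT with 60 µM compound in matching buffer, then chromatographed. Hydrodynamic radius taken from elution. Two runs, or one, per compound; controls ≥3.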

[4] = target: αIIbβ3_N305T (Homo sapiens, UniProt P05106+P08514, N331T); assay: MBC319.4 Fab LIBS epitope exposure on αIIbβ3_N305T transfectants; format: cell-based; conditions: αIIbβ3 N305T transfectants, inhibitors at 100x Kd
How it was run: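 αIIbβ3_N305T transfectants of α5/αV-knockout Expi293F cells, harvested 48 h post-transfection and EDTA-washed. Incubated with 20 nM Alexa647-labelled MBC319.4 Fab and test compound in L-15 with 0.1% BSA, equilibrated 2 h at 22°C. Fab binding read by flow cytometry without washing, as MFI.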

[5] = target: αIIbβ3 on washed human platelets (Homo sapiens, UniProt P05106+P08514); assay: Platelets LIBS exposure assay; format: cell-based
How it was run: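 Blood from drug-free healthy donors was taken into acid-citrate-dextrose. PRP was spun (140xg, 12 min), given PGE1 at 50 ng/ml, pelleted, washed in citrate-dextrose buffer pH 6.5 and resuspended in Tyrode's pH 7.4 with 1% BSA and 1 mM Ca²⁺/Mg²⁺. […] Read-out was unwashed flow cytometry MFI, over three days with two donors.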

[6] = test system: clot retraction in human PRP; assay: Clot retraction in platelet-rich plasma; format: cell-based; conditions: thrombin
How it was run: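 Citrated human PRP pre-incubated 20 min at RT with test compound or buffer (in Tyrode's buffer + 1% BSA) at several concentrations. Glass-tube clot retraction started with thrombin (7.5 U/ml stock) at 37°C and imaged every 15 min. Retraction = 1 − (clot area/whole reaction area). IC50 at 30 and 90 min from a three-parameter inhibitor-response fit. Three runs, PRP from three donors.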

[7] = target: αIIbβ3 WT (Homo sapiens, UniProt P05106+P08514); assay: MBC319.4 Fab LIBS epitope exposure on αIIbβ3 WT transfectants; format: cell-based; conditions: inhibitors at 100x Kd
How it was run: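 Cells transiently transfected with αIIbβ3 received valproic acid (3 mM final) and glucose (0.4%) at 24 h, and were washed at 48 h in EDTA-containing then plain L-15/0.1% BSA. Cells were incubated with 20 nM Alexa647-MBC319.4 Fab plus inhibitor (Kd from FITC-echistatin competition on WT transfectants) in L15/0.1% BSA, 22°C for 2 h. Read-out was unwashed flow cytometry.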

[8] = after activation with thrombin 0.5 U/ml

Question: For CN1CCN(C(=N)c2ccc(C3=NOC(CN4CCN(CC(=O)O)CC4)C3)cc2)CC1 (stereo not shown) [BMS4, 2-(4-((3-(4-(imino(4-methylpiperazin-1-yl)methyl)phenyl)-4,5-dihydroisoxazol-5-yl)methyl)piperazin-1-yl)acetic acid], which “effect on structure of closed αIIbβ3 headpiece in crystals” value (“effect on structure” for short) ([1]; soaked in Mg2+) is on record?
Answer: no structural perturbation

Question: What about the “effect on structure” value ([1]; soaked in Mn2+) of the same compound?
Answer: no structural perturbation

Question: And the LIBS on platelets ([2]; Mg2+ ref Breth et al., 2005)?
Answer: not to induce LIBS

Question: And the “effect on αIIbβ3 headpiece opening in gel filtration” value (from here on “effect on αIIbβ3 headpiece opening”) ([3]; 1 mM Mg2+/1 mM Ca2+)?
Answer: neither UR-2922 nor BMS4 increased the hydrodynamic radius

Question: What about the “effect on αIIbβ3 headpiece opening” value ([3]; 2 mM Mn2+/0.2 mM Ca2+) of the same compound?
Answer: shifted the headpiece to a smaller hydrodynamic radius than the control

Question: What about the “LIBS (MBC319.4) epitope exposure” value [4] of the same compound?
Answer: significantly suppressed LIBS induction

Question: And the “LIBS epitope exposure (integrin extension) on washed platelets” value (“LIBS epitope exposure” for short) [5, 8]?
Answer: decreased

Question: What does the source list for N=C(N)c1ccc(C2=NOC(CN3CCN(CC(=O)O)CC3)C2)cc1 (stereo not shown) [BMS4–1, 3-(4-((3-(4-carbamimidoylphenyl)-4,5-dihydroisoxazol-5-yl)methyl)piperazin-1-yl)acetic acid]?
Answer: effect on structure of closed αIIbβ3 headpiece in crystals ([1]; soaked in Mn2+): remained in the closed state; effect on αIIbβ3 headpiece conformation in gel filtration [3]: closure stabilizing; LIBS (MBC319.4) epitope exposure [4]: significantly suppressed LIBS induction; inhibition of clot retraction [6]: effective; LIBS epitope exposure (integrin extension) on washed platelets [5, 8]: decreased

Question: For N=C(N)c1ccc(C2=NOC(CN3CCC(CC(=O)O)CC3)C2)cc1 (stereo not shown) [BMS4–2, 2-(1-((3-(4-carbamimidoylphenyl)-4,5-dihydroisoxazol-5-yl)methyl)piperidin-4-yl)acetic acid], which “Ser-123 sidechain oxygen - MIDAS Mn2+ ion distance” value ([1]; soaked in Mn2+) is on record?
Answer: 3.7±0.1 Å

Question: What about the “conformational state of headpiece molecules in the crystal lattice” value ([1]; soaked in Mn2+) of the same compound?
Answer: state 2

Question: And the “effect on αIIbβ3 headpiece opening” value ([3]; 2 mM Mn2+/0.2 mM Ca2+)?
Answer: stabilized headpiece opening

Question: What about the “inhibition of clot retraction” value [6] of the same compound?
Answer: effective

Question: What about the “LIBS epitope exposure” value [5, 8] of the same compound?
Answer: showing significant induction except for BMS4–2 (p=0.06)

Question: For O=C(O)CN1CCN(CC2CC(C3CCNCC3)=NO2)CC1 (stereo not shown) [BMS4–3, 2-(4-((3-(piperidin-4-yl)-4,5-dihydroisoxazol-5-yl)methyl)piperazin-1-yl)acetic acid], which “effect on structure” value ([1]; soaked in Mn2+) is on record?
Answer: remained in the closed state

Question: And the “effect on αIIbβ3 headpiece conformation in gel filtration” value [3]?
Answer: closure stabilizing

Question: Which results are given for Cl.Cl.Cl.N=C(N)c1ccc(N2CCN(C3CCN(CC(=O)O)CC3)CC2)cc1 [GR144053]?
Answer: conformational state of headpiece molecules in the crystal lattice ([1]; soaked in Mn2+): state 1; effect on αIIbβ3 headpiece conformation in gel filtration [3]: closing; LIBS (MBC319.4) epitope exposure [4]: significantly suppressed LIBS induction; LIBS epitope exposure (integrin extension) on washed platelets [5, 8]: decreased

Question: What does the source list for N=C(N)c1ccc(C(=O)N[C@@H](Cc2ccc([N+](=O)[O-])cc2)C(=O)N2CCc3nn(CC(=O)O)cc3C2)cc1 [UR-2922]?
Answer: effect on structure of closed αIIbβ3 headpiece in crystals ([1]; soaked in Mg2+): no structural perturbation; effect on structure of closed αIIbβ3 headpiece in crystals ([1]; soaked in Mn2+): no structural perturbation; LIBS epitopes on platelets ([2]; Mg2+ ref Baba et al., 2001): not to induce LIBS epitopes; effect on αIIbβ3 headpiece opening in gel filtration ([3]; 1 mM Mg2+/1 mM Ca2+): neither UR-2922 nor BMS4 increased the hydrodynamic radius; effect on αIIbβ3 headpiece opening in gel filtration ([3]; 2 mM Mn2+/0.2 mM Ca2+): shifted the headpiece to a smaller hydrodynamic radius than the control; LIBS (MBC319.4) epitope exposure [4]: significantly suppressed LIBS induction; inhibition of clot retraction [6]: effective; LIBS epitope exposure (integrin extension) on washed platelets [5, 8]: decreased

Question: What does the source list for N=C(N)c1ccc(-c2ccc(OC[C@@H]3C[C@@H](CC(=O)O)C(=O)N3)cc2)cc1 [fradafiban, 2-((3S,5S)-5-(((4’-carbamimidoyl-[1,1’-biphenyl]-4-yl)oxy)methyl)-2-oxopyrrolidin-3-yl)acetic acid]?
Answer: effect on structure of closed αIIbβ3 headpiece in crystals ([1]; soaked in Mg2+): did not cause any conformational change; effect on structure of closed αIIbβ3 headpiece in crystals ([1]; soaked in Mn2+): induced a 2 Å movement in the β1-α1 loop at the Cα atom of Ser-123 toward ligand; effect on αIIbβ3 headpiece opening in gel filtration ([3]; 1 mM Mg2+/1 mM Ca2+): did not cause headpiece opening; effect on αIIbβ3 headpiece opening in gel filtration ([3]; 2 mM Mn2+/0.2 mM Ca2+): induced headpiece opening as completely as tirofiban; LIBS epitope exposure (integrin extension) on washed platelets ([5]; absence of thrombin): modestly but significantly induced integrin extension

Question: Which results are given for N=C(N)c1ccc(N2C[C@H](CN3CCN(CCC(=O)O)CC3)OC2=O)cc1 [gantofiban analog, (S)-3-(4-((3-(4-carbamimidoylphenyl)-2-oxooxazolidin-5-yl)methyl)piperazin-1-yl)propanoic acid]?
Answer: effect on structure of closed αIIbβ3 headpiece in crystals ([1]; soaked in Mn2+): induced movement of the β1-α1 loop and Ser-123 sidechain oxygen into the position of water 1; effect on αIIbβ3 headpiece conformation in gel filtration [3]: does in both Mg^2+ and Mn^2+

Question: For [H]/N=C(/N)c1ccc(C(=O)N[C@@H](Cc2ccc(O)cc2)C(=O)N2CCC(OCC(=O)O)CC2)cc1 [lamifiban], which “effect on structure” value ([1]; soaked in Mg2+) is on record?
Answer: did not cause any conformational change

Question: What about the “effect on structure” value ([1]; soaked in Mn2+) of the same compound?
Answer: induced a 2 Å movement in the β1-α1 loop at the Cα atom of Ser-123 toward ligand

Question: What about the “LIBS epitopes on platelets in platelet-rich plasma” value ([2]; 2001, 1998) of the same compound?
Answer: not to induce LIBS epitopes

Question: And the “exposure of LIBS epitopes on αIIbβ3 on platelets” value ([2]; ref Murphy et al., 1998)?
Answer: did not induce exposure of LIBS epitopes

Question: And the “effect on αIIbβ3 headpiece opening” value ([3]; 1 mM Mg2+/1 mM Ca2+)?
Answer: did not cause headpiece opening

Question: And the “effect on αIIbβ3 headpiece opening” value ([3]; 2 mM Mn2+/0.2 mM Ca2+)?
Answer: induced headpiece opening as completely as tirofiban

Question: And the “LIBS epitope exposure” value ([5]; absence of thrombin)?
Answer: modestly but significantly induced integrin extension

Question: Which “effect on structure” value ([1]; soaked in Mg2+) does the source give for CN1Cc2cc(C(=O)N3CCC(C4CCNCC4)CC3)ccc2N[C@@H](CC(=O)O)C1=O [lotrafiban, (S)-2-(7-([4,4’-bipiperidine]-1-carbonyl)-4-methyl-3-oxo-2,3,4,5-tetrahydro-1H-benzo[e][1,4]diazepin-2-yl)acetic acid] here?
Answer: Ser-123 displaced water 1 to coordinate directly to the MIDAS metal ion

Question: What about the “effect on αIIbβ3 headpiece opening” value ([3]; 1 mM Mg2+/1 mM Ca2+) of the same compound?
Answer: caused the headpiece to elute earlier in gel filtration

Question: What about the “hydrodynamic radius of αIIbβ3 headpiece” value ([3]; 2 mM Mn2+/0.2 mM Ca2+) of the same compound?
Answer: ~ 5.36 nm

Question: And the “LIBS epitope exposure” value ([5]; absence of thrombin)?
Answer: Stronger extension

Question: And the “LIBS (MBC319.4) epitope exposure” value [7]?
Answer: strongly induced LIBS exposure

Question: With CCOC(=O)COC1CCN(C(=O)[C@H](C)NC(=O)c2ccc(C(=N)NO)cc2)CC1 [sibrafiban] as the compound, how does the “effect on structure” value ([1]; soaked in Mg2+) read?
Answer: did not cause any conformational change

Question: And the “effect on structure” value ([1]; soaked in Mn2+)?
Answer: induced a 2 Å movement in the β1-α1 loop at the Cα atom of Ser-123 toward ligand

Question: What about the “LIBS epitopes on platelets in platelet-rich plasma” value ([2]; 2001, 1998) of the same compound?
Answer: not to induce LIBS epitopes

Question: And the “effect on αIIbβ3 headpiece opening” value ([3]; 1 mM Mg2+/1 mM Ca2+)?
Answer: did not cause headpiece opening

Question: And the “effect on αIIbβ3 headpiece opening” value ([3]; 2 mM Mn2+/0.2 mM Ca2+)?
Answer: induced headpiece opening as completely as tirofiban

Question: And the “inhibition of clot retraction” value [6]?
Answer: effective

Question: And the “LIBS epitope exposure” value ([5]; absence of thrombin)?
Answer: modestly but significantly induced integrin extension

Question: Which “effect on structure” value ([1]; soaked in Mn2+) does the source give for “(2S)-2-((butoxycarbonyl)amino)-3-(2-(3-(4-carbamimidoylphenyl)-4,5-dihydroisoxazol-5-yl)acetamido)propanoic acid [roxifiban]” here?
Answer: Ser-123 displaced water 1 to coordinate directly to the MIDAS metal ion

Question: What about the “effect on αIIbβ3 headpiece opening” value ([3]; 1 mM Mg2+/1 mM Ca2+) of the same compound?
Answer: caused the headpiece to elute earlier in gel filtration

Question: What about the “hydrodynamic radius of αIIbβ3 headpiece” value ([3]; 2 mM Mn2+/0.2 mM Ca2+) of the same compound?
Answer: ~ 5.36 nm

Question: What about the “inhibition of clot retraction” value [6] of the same compound?
Answer: effective

Question: And the “LIBS epitope exposure” value ([5]; absence of thrombin)?
Answer: Stronger extension

Question: What about the “LIBS (MBC319.4) epitope exposure” value [7] of the same compound?
Answer: Weaker but significant induction

Question: With eptifibatide as the compound, how does the “effect on structure” value ([1]; soaked in Mg2+) read?
Answer: Ser-123 displaced water 1 to coordinate directly to the MIDAS metal ion

Question: What about the “LIBS epitope exposure” value ([5]; absence of thrombin) of the same compound?
Answer: Stronger extension

Question: And the “LIBS (MBC319.4) epitope exposure” value [7]?
Answer: strongly induced LIBS exposure

Question: With “fibrinogen γ C-terminal dodecapeptide: fibrinogen γ C-terminal dodecapeptide HHLGGAKQAGDV” as the compound, how does the “LIBS (MBC319.4) epitope exposure” value [7] read?
Answer: Weaker but significant induction
